Assay results pooled from the literature.
Each line is one published result; the experiments were not run side by side.
Target: Tyrosine-protein kinase ZAP-70 (ZAP70, Homo sapiens, UniProt P43403)
One construct used (P43403 1-619): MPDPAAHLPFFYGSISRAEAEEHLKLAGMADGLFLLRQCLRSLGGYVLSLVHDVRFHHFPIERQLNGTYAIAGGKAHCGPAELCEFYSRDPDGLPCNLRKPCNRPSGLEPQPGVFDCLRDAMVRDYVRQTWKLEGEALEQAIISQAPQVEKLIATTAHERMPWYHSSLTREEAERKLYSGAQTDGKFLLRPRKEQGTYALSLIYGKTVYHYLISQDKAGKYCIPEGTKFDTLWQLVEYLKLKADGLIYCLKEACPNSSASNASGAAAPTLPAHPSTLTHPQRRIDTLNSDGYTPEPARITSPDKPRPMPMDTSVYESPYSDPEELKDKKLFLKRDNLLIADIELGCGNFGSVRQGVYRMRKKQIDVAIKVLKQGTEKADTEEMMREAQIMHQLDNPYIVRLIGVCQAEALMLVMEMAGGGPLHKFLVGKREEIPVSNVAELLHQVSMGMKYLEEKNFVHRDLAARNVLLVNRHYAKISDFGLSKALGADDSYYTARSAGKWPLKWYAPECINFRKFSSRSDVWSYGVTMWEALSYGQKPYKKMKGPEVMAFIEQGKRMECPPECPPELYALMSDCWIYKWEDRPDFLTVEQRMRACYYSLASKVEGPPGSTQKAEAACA

SMILES	assay	conditions	remaining binding
CNC(=O)[C@@H]1CC[C@@H](n2c(-c3ccc4cnccc4c3)nc3ccc(C(=O)NCc4cccc(C(N)=O)c4)cc32)C1	binding, competition with immobilised ligand	1 µM	100%
CNCc1ccccc1-c1csc([C@@H](C)Nc2nc(C)nc3cc(OC)c(OC)cc23)c1	cell-free assay, competition with immobilised ligand	1 µM	87%
CCN1CCN(Cc2ccc(C(=O)Nc3ccc(C)c(Oc4ccc5c(c4)CC(=O)N5)c3)cc2C(F)(F)F)CC1	binding, competition with immobilised ligand	1 µM	100%
O=C(NCc1ncc(C(F)(F)F)cc1Cl)c1ccc2c(c1)C1(CCS(=O)(=O)CC1)[C@@H](C1CC1)N2S(=O)(=O)c1ccc(F)cc1	cell-free assay, competition with immobilised ligand	1 µM	72%
F[C@@H]1CCN(c2nccc(-c3cnn4ncccc34)n2)C1	binding	1 µM	100%
C[C@@H]1CN(c2ccc3ncc(-c4ccc5[nH]nc(C6CC6)c5c4)n3n2)C[C@H](C)O1	binding, competition with immobilised ligand	50 nM	100%
Cc1nc(C2CCN(C(=O)c3ccc(OC(F)(F)F)cc3N)CC2)c2ncc(N3CCN(C)CC3)cc2n1	cell-free assay, competition with immobilised ligand	1 µM	100%
Cc1cnn2ncc(-c3ccnc(N(C)C)n3)c2c1	binding	1 µM	100%
O=C(O)[C@H]1[C@H](Cn2nnc3ccccc3c2=O)CC[C@@H]1C(=O)c1ccc(OCCC2CCOCC2)cc1	cell-free assay, competition with immobilised ligand	1 µM	100%
C[C@H]1CCN(c2nccc(-c3cnn4ncccc34)n2)C1	binding	1 µM	73%
CC(C)(C)c1ccc(-c2nc(CBr)nn2-c2cccc(O)c2)cc1	cell-free assay, competition with immobilised ligand	10 µM	80%
O=C(c1ccc(Nc2nccc(-c3cc4ccccc4s3)n2)cc1)N1CCC(N2CCCC2)CC1	binding, competition with immobilised ligand	1 µM	15%
c1cnn2ncc(-c3ccnc(N4CCC45COC5)n3)c2c1	binding	1 µM	80%
O=C(NCCCC1CCCCC1)c1ccc(CNC(=O)c2cnn(-c3ccccc3)c2C(F)(F)F)cc1	cell-free assay, competition with immobilised ligand	0.1 µM	100%
O=C(c1ccc(Nc2ncc(Cl)c(-c3cc4ccccc4s3)n2)cc1)N1CCC(N2CCCC2)CC1	binding, competition with immobilised ligand	1 µM	10%
CN(C)c1nccc(-c2cnc3ncccn23)n1	binding	1 µM	90%
O=C(NCC1CCOCC1)c1n[nH]cc1NC(=O)c1c(F)cccc1F	binding, competition with immobilised ligand	1 µM	100%
